{"source": "ChEMBL document CHEMBL3272285", "about": "“A potential amphetamine antagonist, adamantanamine derivative of fluphenazine” (J Med Chem, 1976)", "key": {"Rattus norvegicus [1]": {"test_system": "Rattus norvegicus", "experiment": "Toxicity in Sprague-Dawley rat assessed as shock avoidance response at 70 mg/kg, sc on day 1 relative to d-amphetamine", "type": "organism-based", "parameters": "dose 70 mg/kg, route subcutaneous", "conditions": "in vivo"}, "Rattus norvegicus [2]": {"test_system": "Rattus norvegicus", "experiment": "Inhibition of d-amphetamine-induced increase shock avoidance response in Sprague-Dawley rat at 70 mg/kg, sc on day 7, drug administered prior to 2 mg/kg d-amphetamine challenge on 1,2,4 and 7th day relative to control", "type": "functional", "parameters": "scale not given: the % may be the effect or the level left", "how_it_was_run": "(§1)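 Rats were pretreated sc with 0.1 mmol of the dihydrochloride 1, 2, 4 or 7 days before 2 mg/kg d-amphetamine sulfate, in groups of five. Each was placed in a shuttle box 30 min after amphetamine and ran one session. Light and tone came on a variable interval 60-s schedule, with shock 5 s later; a trial ended without response 30 s after shock onset. Avoidances over 50 trials were scored as % of an amphetamine-only control group.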"}, "Rattus norvegicus [3]": {"test_system": "Rattus norvegicus", "experiment": "Toxicity in Sprague-Dawley rat assessed as spontaneous locomotor activity at 70 mg/kg, sc on day 7 relative to control", "type": "organism-based", "parameters": "dose 70 mg/kg, route subcutaneous", "conditions": "in vivo"}, "Rattus norvegicus [4]": {"test_system": "Rattus norvegicus", "experiment": "Toxicity in Sprague-Dawley rat assessed as shock avoidance response at 70 mg/kg, sc on day 4 relative to d-amphetamine", "type": "organism-based", "parameters": "dose 70 mg/kg, route subcutaneous", "conditions": "in vivo"}, "Rattus norvegicus [5]": {"test_system": "Rattus norvegicus", "experiment": "Inhibition of d-amphetamine-induced increase spontaneous locomotor activity in Sprague-Dawley rat at 70 mg/kg, sc on day 1, drug administered prior to 2 mg/kg d-amphetamine challenge on 1,2,4 and 7th day relative to control", "type": "functional", "parameters": "scale not given: the % may be the effect or the level left", "how_it_was_run": "(§2)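 After the initial drug injections, with a sesame oil vehicle group as control, rats got 2 mg/kg d-amphetamine in saline on days 1, 2, 4 and 7. Motor activity was recorded with an electronic motility meter for 30 min immediately after each amphetamine dose, at the same time of day. Counts are expressed as % of the vehicle control group.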"}, "Rattus norvegicus [6]": {"test_system": "Rattus norvegicus", "experiment": "Toxicity in Sprague-Dawley rat assessed as spontaneous locomotor activity at 70 mg/kg, sc on day 1 relative to control", "type": "organism-based", "parameters": "dose 70 mg/kg, route subcutaneous", "conditions": "in vivo"}, "Rattus norvegicus [7]": {"test_system": "Rattus norvegicus", "experiment": "Inhibition of d-amphetamine-induced increase shock avoidance response in Sprague-Dawley rat at 70 mg/kg, sc on day 2, drug administered prior to 2 mg/kg d-amphetamine challenge on 1,2,4 and 7th day relative to control", "type": "functional", "parameters": "scale not given: the % may be the effect or the level left", "how_it_was_run": "as §1"}, "Rattus norvegicus [8]": {"test_system": "Rattus norvegicus", "experiment": "Toxicity in Sprague-Dawley rat assessed as shock avoidance response at 70 mg/kg, sc on day 7 relative to d-amphetamine", "type": "organism-based", "parameters": "dose 70 mg/kg, route subcutaneous", "conditions": "in vivo"}, "Rattus norvegicus [9]": {"test_system": "Rattus norvegicus", "experiment": "Toxicity in Sprague-Dawley rat assessed as shock avoidance response at 70 mg/kg, sc on day 2 relative to d-amphetamine", "type": "organism-based", "parameters": "dose 70 mg/kg, route subcutaneous", "conditions": "in vivo"}, "Rattus norvegicus [10]": {"test_system": "Rattus norvegicus", "experiment": "Inhibition of d-amphetamine-induced increase spontaneous locomotor activity in Sprague-Dawley rat at 70 mg/kg, sc on day 2, drug administered prior to 2 mg/kg d-amphetamine challenge on 1,2,4 and 7th day relative to control", "type": "functional", "parameters": "scale not given: the % may be the effect or the level left", "how_it_was_run": "as §2"}, "Rattus norvegicus [11]": {"test_system": "Rattus norvegicus", "experiment": "Toxicity in Sprague-Dawley rat assessed as sedation effect at 70 mg/kg, sc for 2 days", "type": "organism-based", "parameters": "dose 70 mg/kg, route subcutaneous", "conditions": "in vivo, 48 h"}, "Rattus norvegicus [12]": {"test_system": "Rattus norvegicus", "experiment": "Inhibition of d-amphetamine-induced increase shock avoidance response in Sprague-Dawley rat at 70 mg/kg, sc on day 4, drug administered prior to 2 mg/kg d-amphetamine challenge on 1,2,4 and 7th day relative to control", "type": "functional", "parameters": "scale not given: the % may be the effect or the level left", "how_it_was_run": "as §1"}, "Rattus norvegicus [13]": {"test_system": "Rattus norvegicus", "experiment": "Toxicity in Sprague-Dawley rat assessed as spontaneous locomotor activity at 70 mg/kg, sc on day 2 relative to control", "type": "organism-based", "parameters": "dose 70 mg/kg, route subcutaneous", "conditions": "in vivo"}, "Rattus norvegicus [14]": {"test_system": "Rattus norvegicus", "experiment": "Inhibition of d-amphetamine-induced increase shock avoidance response in Sprague-Dawley rat at 70 mg/kg, sc on day 1, drug administered prior to 2 mg/kg d-amphetamine challenge on 1,2,4 and 7th day relative to control", "type": "functional", "parameters": "scale not given: the % may be the effect or the level left", "how_it_was_run": "as §1"}, "Rattus norvegicus [15]": {"test_system": "Rattus norvegicus", "experiment": "Inhibition of d-amphetamine-induced increase spontaneous locomotor activity in Sprague-Dawley rat at 70 mg/kg, sc on day 7, drug administered prior to 2 mg/kg d-amphetamine challenge on 1,2,4 and 7th day relative to control", "type": "functional", "parameters": "scale not given: the % may be the effect or the level left", "how_it_was_run": "as §2"}, "Rattus norvegicus [16]": {"test_system": "Rattus norvegicus", "experiment": "Toxicity in Sprague-Dawley rat assessed as spontaneous locomotor activity at 70 mg/kg, sc on day 4 relative to control", "type": "organism-based", "parameters": "dose 70 mg/kg, route subcutaneous", "conditions": "in vivo"}, "Rattus norvegicus [17]": {"test_system": "Rattus norvegicus", "experiment": "Inhibition of d-amphetamine-induced increase spontaneous locomotor activity in Sprague-Dawley rat at 70 mg/kg, sc on day 4, drug administered prior to 2 mg/kg d-amphetamine challenge on 1,2,4 and 7th day relative to control", "type": "functional", "parameters": "scale not given: the % may be the effect or the level left", "how_it_was_run": "as §2"}}}
{"molecule": "Cl.O=C(NC12CC3CC(CC(C3)C1)C2)OCCN1CCN(CCCN2c3ccccc3Sc3ccc(C(F)(F)F)cc32)CC1", "values": [{"measurement": "Activity", "setting": "Rattus norvegicus [1]", "result": 71.5, "unit": "%"}, {"measurement": "Activity", "setting": "Rattus norvegicus [2]", "result": 92.5, "unit": "%"}, {"measurement": "Activity", "setting": "Rattus norvegicus [3]", "result": 26.6, "unit": "%"}, {"measurement": "Activity", "setting": "Rattus norvegicus [4]", "result": 90.9, "unit": "%"}, {"measurement": "Activity", "setting": "Rattus norvegicus [5]", "result": 55.7, "unit": "%"}, {"measurement": "Activity", "setting": "Rattus norvegicus [6]", "result": 52.8, "unit": "%"}, {"measurement": "Activity", "setting": "Rattus norvegicus [7]", "result": 47, "unit": "%"}, {"measurement": "Activity", "setting": "Rattus norvegicus [8]", "result": 72, "unit": "%"}, {"measurement": "Activity", "setting": "Rattus norvegicus [9]", "result": 82.2, "unit": "%"}, {"measurement": "Activity", "setting": "Rattus norvegicus [10]", "result": 51.9, "unit": "%"}, {"measurement": "Activity", "setting": "Rattus norvegicus [11]", "result": "Toxic"}, {"measurement": "Activity", "setting": "Rattus norvegicus [12]", "result": 61.8, "unit": "%"}, {"measurement": "Activity", "setting": "Rattus norvegicus [13]", "result": 47.8, "unit": "%"}, {"measurement": "Activity", "setting": "Rattus norvegicus [14]", "result": 16.7, "unit": "%"}, {"measurement": "Activity", "setting": "Rattus norvegicus [15]", "result": 101.2, "unit": "%"}, {"measurement": "Activity", "setting": "Rattus norvegicus [16]", "result": 29.6, "unit": "%"}, {"measurement": "Activity", "setting": "Rattus norvegicus [17]", "result": 71.2, "unit": "%"}]}
